Laboratory results published in the EternaBench riboswitch data.

Test system: MS2 coat protein
Assay: apparent Kd, MS2 coat protein; higher = weaker binding; RNA-MaP array; FMN 200 µM where present
In short: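 The apparent Kd comes from binding curves fitted cluster by cluster, filtered, and summarised as a median. Those curves followed SNAP-549-labelled MS2 coat protein from 0.7 or 1.5 nM, doubling to 3 µM, on Illumina sequencing-chip clusters where stalled E. coli RNA polymerase had transcribed the designs, without and then with constant ligand. The buffer was 100 mM Tris-HCl pH 7.5, 80 mM KCl, 4 mM MgCl2, BSA, DTT, yeast tRNA and Tween-20, and green signal was normalised to red-channel RNA signal and control-cluster median Fmax.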

[1] = designed as: OFF switch for flavin mononucleotide, no ligand
[2] = ligand present: flavin mononucleotide, designed as: OFF switch for flavin mononucleotide
[3] = designed as: ON switch for flavin mononucleotide, no ligand
[4] = ligand present: flavin mononucleotide, designed as: ON switch for flavin mononucleotide

| Sequence | apparent Kd [1] | apparent Kd [2] | apparent Kd [3] | apparent Kd [4] |
| --- | --- | --- | --- | --- |
| UGUCGGAGCAGAGGAUAUUACAUGAGGAUCACCCAUGUAUGAACCUAUAGCUGGAAACAGCAAUGUAAGAAGGCUGCUCCGACA | 0.0235 µM | 0.338 µM | – | – |
| UGUGAGUUGAUCUUAGAUCGGAGUACAUGAGGAUCACCCAUGUAGGAUAUUCAAAGACGCAGAUAGAAGAAGGACAUAGGUUUC | 0.0151 µM | 0.0138 µM | – | – |
| UGUGAGUUGAUGUUAGAUCGGAGUACAUGAGGAUCACCCAUGUAGGAUAUUCAAAGACGCAGAUAGAAGAAGGACAUAGGUUUC | 0.0152 µM | 0.0143 µM | – | – |
| UGUGCGUAUGUGAGGAUAUGCUGGUCCUUGGAUCAGCAGAAGGCACAUGAGGAUCACCCAUGUGGUGUCGUACU | 0.296 µM | 0.0257 µM | – | – |
| UGUGCGUUGAUCUUCGAUCGGUGUACAUGAGGAUCACCCAUGUAGGAUAUUCAAAGACGCAGAUAGGAGAAGGACAUCGGUUUU | 0.018 µM | 0.0198 µM | – | – |
| UGUGUCCGUAGAGGAUAUCCGGGCGUUCGGCUAGGAGAAGGCUGCGACACAUGAGGAUCACCCAUGUAGGUUGUGUCUCUCUAC | 0.0516 µM | 0.275 µM | – | – |
| UGUUGUAUUACAGGAUAUCUAGUAUUUUUAUUCAGAGAAGGGUAUUCACAUGAGGAUCACCCAUGUAUAUACGAGGAAGUUGUG | – | – | 0.0452 µM | 0.0462 µM |
| UGUUGUAUUACAGGAUAUCUAUGAUUUUUAUUAAGAGAAGGGUAUUCACAUGAGGAUCACCCAUGUAUAUACGAGGAAGUUGUG | – | – | 0.0352 µM | 0.036 µM |
| UGUUGUAUUACAGGAUAUCUAUUAGUUUUAAUUAGAGAAGGGUAUUCACAUGAGGAUCACCCAUGUAUAUACGAGGAAGUUGUG | – | – | 0.0391 µM | 0.0422 µM |
| UGUUGUUCAGGAUAUGAUGUUUUAUACAUGAGGAUCACCCAUGUGGGUCCUGAUUUGGCGUCAGAAGGGAAUGUUG | 0.108 µM | 0.222 µM | – | – |
| UGUUGUUCCGCAGGAUAUGUAUUAGAUUAUAAUACAGAAGGGCGAUAACAUGAGGAUCACCCAUGUGUGGACAAUAAGGAAGAG | – | – | 0.602 µM | 0.0812 µM |
| UUAAAACGUGUGAGGAUAUCGAGAGUAGCUGAUCUCGAGAAGGCACAUGAGGAUCACCCAUGUGGCCUGCACCG | 0.0146 µM | 0.0147 µM | – | – |
| UUAAAUCAUGUAGGAUAUGCAUGGCGAAGCUACGCAGAAGGACAUGAGGAUCACCCAUGUGCUAGCGUCUGGAAACAGAUGCAA | 0.056 µM | 0.269 µM | – | – |
| UUAAAUCAUGUAGGAUAUGCAUGGCGAAGCUACGCAGAAGGACAUGAGGAUCACCCAUGUUAUAGCUACCGAUUAAGGUGGCAA | 0.0929 µM | 0.246 µM | – | – |
| UUAAAUCAUGUAGGAUAUGCAUGGCGAAGCUACGCAGAAGGACAUGAGGAUCACCCAUGUUCAAGCGUCUGAGUACAGAUGCAA | 0.0209 µM | 0.102 µM | – | – |
| UUAAAUCGAAACAUGAGGAUCACCCAUGUGUUGUGAUUAAUAUAGGAUAUGUGUAUACUUUUAUGACAGAAGGAUGAUAAUACU | – | – | 0.0123 µM | 0.0107 µM |
| UUAAUCUAUACAGGAUAUCCAUACGGUGCAUACGGAGAAGGGUAACAAUCAUGAGGACAUGAGGAUCACCCAUGUUCUGACCAU | – | – | 0.00723 µM | 0.00635 µM |
| UUAAUGUGAGGAUAUCAGGUGUGCUAGCGUACUGGUACAUCUGAGAAGGCACAUGAGGAUCACCCAUGUUUCUU | 0.0327 µM | 0.11 µM | – | – |
| UUAAUUAACAAGAAGGCAUACAUGAGGAUCACCCAUGUUGUACAUGGAUAAUGAGGAUAUUGCUAAUACAUGAGGAUCACCCAU | 0.0365 µM | 0.0343 µM | – | – |
| UUAAUUAACAAGAAGGCUUACAUGAGGAUCACCCAUGUUGUACAUGGAUAAAGAGGAUAUUGCUAAUAAUUAUUUUUCUUAAUU | 0.0921 µM | 0.0575 µM | – | – |
| UUACAUACAAAGUUACAUGAGGAUCACCCAUGUUUAUUGGGAAGAAGGGUAACAGUAUUACAUAUAUAGGAUAUUUCACAAUUG | – | – | 0.333 µM | 0.181 µM |
| UUACCUCAUGAGAAGGACAUGAGGAUCACCCAUGUAGGAUAUCGUGGGACACUGGUAUUGAAUCUUCGGAUUCAAUACCUGUGU | – | – | 0.465 µM | 0.029 µM |
| UUACCUUAUGAGAAGGCGAUCAUGAAACAUGAUCGAGGAUAUCAUGUAAACAUGAGGAUCACCCAUGUAUGGGUAUUAUGGUAC | – | – | 0.0866 µM | 0.0278 µM |
| UUACUACAUGAGGAUCACCCAUGUCAGGAUAUUGUCUAUACCGUGGAAGCUGUGUCGAUAAGAAGGGACUGUAU | 0.0205 µM | 0.0348 µM | – | – |
| UUACUAUUACAGAAGGUUAAAUAAUAUAUAAAUGAAGGAUAUGUGACAUGAGGAUCACCCAUGUUUCACCCACAUGAGGAUCAU | 0.00862 µM | 0.00741 µM | – | – |
| UUACUAUUGGAGAAGGCUCAAUAAUAUAUAAAGGGAGGAUAUCCAACAUGAGGAUCACCCAUGUUUCACCCAUAUGAGGAUCAC | 0.0131 µM | 0.0125 µM | – | – |
| UUACUCAUGUAAGGAUAUGCAGCCGUUUCGGCUGCAGAAGGUACUAUAAUACAUGAGGAUCACCCAUGUCUAUUUAAUUUUUAC | – | – | 0.0426 µM | 0.0242 µM |
| UUACUCAUGUAAGGAUAUGCAGCCGUUUCGGCUGCAGAAGGUACUAUAAUACAUGAGGAUCACCCAUGUCUCUAUUAUUUAGUG | – | – | 0.0528 µM | 0.0874 µM |

| Sequence | apparent Kd [1] | apparent Kd [2] | apparent Kd [3] | apparent Kd [4] |
| --- | --- | --- | --- | --- |
| UUACUCAUGUAAGGAUAUGUAGCCGUUUCGGCUGCAGAAGGUACUAUAAUACAUGAGGAUCACCCAUGUCUUUUUAAUUUAGAC | – | – | 0.0693 µM | 0.0398 µM |
| UUACUGUUAUAGAAGGGUAUUUGGGAAUUACAUGAGGAUCACCCAUGUUUUAUAGGAUAUGUAUAUAGUAUUUAAUCAAGUUUA | 0.0178 µM | 0.0157 µM | – | – |
| UUAGACGUCGUAGGAUAUGUAGGAUAUUCCUACAUGAGGAUCACCCAUGUUGACAUGGAAGAAGGACAGAAGGACGAUGUCCAU | – | – | 0.307 µM | 0.00491 µM |
| UUAGCGUAAGUAAGGAUAUGCUGGUCGAAAGACCAGCAGAAGGUACAUGAGGAUCACCCAUGUGGAUUCGUUAU | 0.0278 µM | 0.0926 µM | – | – |
| UUAUACAUUCGAGGAUAUCGGAGAGAGAUCAUUCGAGAAGGCGAUUCAUGAUGUAUUAUCCUGGACAUGAGGAUCACCCAUGUA | – | – | 0.101 µM | 0.0681 µM |
| UUAUACGUUGAGGAUAUGCGAAUUAGUAUAGUUGCAGAAGGCGAUACAUGAGGAUCACCCAUGUUCAUGGGCAU | 0.127 µM | 0.243 µM | – | – |
| UUAUAUUUACAAGGAUAUCAAUUAUUUAUACUUCCUACAUGAGGAUCACCCAUGUUUUUAUAUUUUGAGAAGGUGUAAUGUCGG | – | – | 0.0385 µM | 0.0337 µM |
| UUAUCUCAUGAGAAGGACAUGAGGAUCACCCAUGUAGGAUAUCAUGGGUCAGAGGAAUUGAAUCUUCGGAUUCAAUUACUCUUC | – | – | 0.072 µM | 0.0122 µM |
| UUAUGCUUUGAGAAGGUACAAACUACAUAUUGCGCACAUGAGGAUCACCCAUGUUGGUGAAUAAGUAAGGAUAUUAGACUGUGC | 0.133 µM | 0.102 µM | – | – |
| UUAUGUCGCGUAGGAUAUCACUAGUGUUGUAAUUUAAUUGUAAUUACGAUGUGAGAAGGACGUACACAUGAGGAUCACCCAUGU | 0.0203 µM | 0.0162 µM | – | – |
| UUAUGUUUUGUAGGAUAUCAUAAGUUAUGUAUUAUAAUUGAAAUUUUGUUAUGAGAAGGACAUUUACAUGAGGAUCACCCAUGU | 0.0136 µM | 0.00996 µM | – | – |
| UUAUGUUUUGUAGGAUAUCAUUAGAUUUGUAUUUUAAUUGUAAUUUAGAUAUGAGAAGGACAUUUACAUGAGGAUCACCCAUGU | 0.0147 µM | 0.0107 µM | – | – |
| UUAUGUUUUGUAGGAUAUCAUUAGUUAUGUAUUAUAAUUGAAAUUUUGAUUUGAGAAGGACAUUUACAUGAGGAUCACCCAUGU | 0.0134 µM | 0.00992 µM | – | – |
| UUAUUAAGUGUGAGGAUAUGCUGGUCCUUGGAUCAGCAGAAGGCACAUGAGGAUCACCCAUGUAAUAUAUUUAU | 0.103 µM | 0.389 µM | – | – |
| UUAUUGUAUGUAGGAUAUGCAUAUUAUUAUUAUGCAGAAGGACAUGAGGAUCACCCAUGUAUAUUAUUAUUAUAUAUUAUAUAU | 0.0323 µM | 0.0609 µM | – | – |
| UUAUUUCCUCAUGUACAUGAGGAACAUGAGGAUCACCCAUGUAGAAGGAUUUCAAUAAAAUUAAAAUAGGAUAUACAUAUAUUU | 0.0683 µM | 0.0816 µM | – | – |
| UUAUUUGUACAAGGAUAUCUAUUAUAUUCACAUCCUACAUGAGGAUCACCCAUGUUAUAUAUUUUAGAGAAGGUGUAUUGUCUG | – | – | 0.0299 µM | 0.0353 µM |
| UUAUUUUUACAGAAGGUUUAAUAAUAUGUAUGAGAAGGAUAUGUAACAUGAGGAUCACCCAUGUUUUAUUUAUAUGAGGUUCAU | 0.0108 µM | 0.00927 µM | – | – |
| UUCAAGUCAGGAUAUCCAUAUUUCUGAUAUAACGGUACUUUGGAGAAGGGACAUGAGGAUCACCCAUGUAAUCU | 0.0245 µM | 0.0283 µM | – | – |
| UUCAGCUCGUCAGGAUAUACGUCACUGCUUCGGCAGUGUGGUAAGAUCACAUGAGGAUCACCCAUGUAGAAGGGACGAGCUGAG | 0.0123 µM | 0.312 µM | – | – |
| UUCAUGUGAGGAUAUAGUACUCCUUCUAUUAUUAUUGAGUAUUAGAAGGCACAUGAGGAUCACCCAUGUAGUAC | 0.0298 µM | 0.0433 µM | – | – |
| UUCCUCGUUGUGAGGAUAUCGUCCGUGUUUUGUUACGAGAAGGCACAUGAGGAUCACCCAUGUUUUUUGUUUUU | 0.0392 µM | 0.0777 µM | – | – |
| UUCGUGCAGCUUUGCUGUACGCGUACAUGAGGAUCACCCAUGUAGGAUAUGGUACGCUUUGCGUGCUAGAAGGAUAUGGAGAGC | 0.0157 µM | 0.0163 µM | – | – |
| UUCGUGUAAGGAUAUACGACCCAUCCCAUUGGGAUGGACACGUAGAAGGUACAUGAGGAUCACCCAUGUGCUCC | 0.0273 µM | 0.135 µM | – | – |
| UUCUCGAUGUAGAAGGCCGCGUCCGGCUCACGCGGAGGAUAUACAUGAGGAUCACCCAUGUGUUUGUGGCUUAUAUGGUACGAA | 0.043 µM | 0.212 µM | – | – |
| UUCUUGCAAGGAUAUGAUUUAAGUAACAUGAGGAUCACCCAUGUUUUUCCGUUGUUAUGUUCAGAAGGUGCGUGAU | 0.0558 µM | 0.0633 µM | – | – |
| UUCUUUGUUGUGAGGAUAUCGUAUUCUUUUUGUUACGAGAAGGCACAUGAGGAUCACCCAUGUUUCUUGAUGUU | 0.0169 µM | 0.0458 µM | – | – |
